Experimental data taken from ChEMBL document CHEMBL1255260, “Population pharmacokinetics of piperaquine after two different treatment regimens with dihydroartemisinin-piperaquine in patients with Plasmodium falciparum malaria in Thailand” (Antimicrob Agents Chemother, 2008).

Assays:
[1] = Plasma concentration in human with uncomplicated malaria at 31 mg/kg, perorally once daily for 3 days measured at day 20; assay type: ADME, organism-based; parameters: dose 31 mg/kg, route oral; settings: po, read-out: MIC
Summary of the method: (§1)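 Plasma piperaquine concentrations were simulated from the final NONMEM population model (500 simulations at each sampling time up to day 63). This followed oral dihydroartemisinin-piperaquine at a 55 mg/kg piperaquine phosphate total, given once daily at 0, 24 and 48 h or as four doses at 0, 8, 24 and 48 h.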

[2] = AUC (0 to 60 days) in children with uncomplicated malaria at 31 mg/kg, perorally; assay type: ADME, organism-based; parameters: time < 1440 hr, dose 31 mg/kg, route oral; settings: human, plasma, po
Summary of the method: (§2)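 Oral dihydroartemisinin-piperaquine, supervised, with no food restriction, in patients aged 3–55 y. The total dose of 55 mg/kg piperaquine phosphate was given as four doses (0, 8, 24, 48 h) or three doses (0, 24, 48 h). Sparse plasma sampling ran to day 63, measured by SPE-LC-UV (LLOQ 5 or 2.5 ng/ml). AUCs came from individual NONMEM two-compartment estimates. Children were ≤12 y and <30 kg.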

[3] = Apparent oral clearance in healthy human at 25 mg/kg, po after 29 days; assay type: ADME, organism-based; parameters: dose 25 mg/kg, route oral; settings: in vivo
[4] = Terminal half-life in human with uncomplicated malaria at 31 mg/kg, perorally; assay type: ADME, organism-based; parameters: dose 31 mg/kg, route oral; settings: in vivo, po
Summary of the method: (§3)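 Population PK in 98 uncomplicated falciparum patients given dihydroartemisinin-piperaquine orally (55 mg/kg piperaquine phosphate total, 3- or 4-dose regimen). Patients gave a pretreatment sample, 2–4 early-window samples and one sample on days 7–63. Plasma piperaquine was measured by SPE-LC-UV. Log concentrations were fitted by NONMEM (FO/FOCE) to a two-compartment first-order absorption model with regimen as covariate.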

[5] = AUC (0 to 63 days) in human with uncomplicated malaria at 31 mg/kg, perorally once daily for 3 days; assay type: ADME, organism-based; parameters: time < 1512 hr, dose 31 mg/kg, route oral; settings: plasma, po; summary of the method: as §2
[6] = Plasma concentration in human with uncomplicated malaria at 31 mg/kg, perorally four-dose treatment regimen measured at day 20; assay type: ADME, organism-based; parameters: dose 31 mg/kg, route oral; settings: po, read-out: MIC; summary of the method: as §1
[7] = Terminal half-life in healthy human at 4.2 mg/kg, po after 42 days; assay type: ADME, organism-based; parameters: dose 4.2 mg/kg, route oral; settings: in vivo
Homo sapiens [8] = assay: Apparent intercompartmental clearance with respect to bioavailability in human with uncomplicated malaria at 31 mg/kg, perorally; assay type: ADME, organism-based; settings: in vivo, po; summary of the method: as §3
[9] = Apparent oral clearance in high-fat fed healthy human at 4.2 mg/kg, po after 42 days; assay type: ADME, organism-based; parameters: dose 4.2 mg/kg, route oral; settings: in vivo
[10] = Apparent oral clearance in human with uncomplicated malaria at 31 mg/kg, perorally after 63 days; assay type: ADME, organism-based; parameters: dose 31 mg/kg, route oral; settings: in vivo; summary of the method: as §3
[11] = Apparent oral clearance in human with uncomplicated malaria at 35 mg/kg, perorally after 35 days; assay type: ADME, organism-based; parameters: dose 35 mg/kg, route oral; settings: in vivo
[12] = Terminal half-life in human with uncomplicated malaria at 35 mg/kg, perorally after 35 days; assay type: ADME, organism-based; parameters: dose 35 mg/kg, route oral; settings: in vivo, po
[13] = Apparent oral clearance in human with uncomplicated malaria at 31 mg/kg, perorally; assay type: ADME, organism-based; parameters: dose 31 mg/kg, route oral; settings: in vivo; summary of the method: as §3
[14] = Terminal half-life in high-fat fed healthy human at 4.2 mg/kg, po after 42 days; assay type: ADME, organism-based; parameters: dose 4.2 mg/kg, route oral; settings: in vivo
[15] = AUC (0 to 60 days) in human adult with uncomplicated malaria at 31 mg/kg, perorally; assay type: ADME, organism-based; parameters: time < 1440 hr, dose 31 mg/kg, route oral; settings: plasma, po; summary of the method: as §2
Homo sapiens [16] = assay: Apparent peripheral volume of distribution with respect to bioavailability in human with uncomplicated malaria at 31 mg/kg, perorally; assay type: ADME, organism-based; settings: in vivo, po; summary of the method: as §3
[17] = AUC (3 to 20 days) in uncomplicated malaria patient at 31 mg/kg, perorally once daily for 3 days; assay type: ADME, organism-based; parameters: dose 31 mg/kg, route oral; settings: human, plasma, po; summary of the method: as §2
[18] = Terminal elimination half-life in human with uncomplicated malaria at 31 mg/kg, perorally; settings: in vivo, po
[19] = Terminal half-life in human with uncomplicated malaria at 31 mg/kg, perorally after 63 days; assay type: ADME, organism-based; parameters: dose 31 mg/kg, route oral; settings: in vivo, po; summary of the method: as §3
[20] = Apparent steady-state volume of distribution with respect to bioavailability in human with uncomplicated malaria at 31 mg/kg, perorally; assay type: ADME, organism-based; settings: in vivo, po, read-out: Vss/F; summary of the method: as §3
[21] = Apparent steady-state volume of distribution with respect to bioavailability in healthy human at 4.2 mg/kg, po after 42 days; assay type: ADME, organism-based; settings: in vivo, read-out: Vss/F
[22] = Apparent steady-state volume of distribution with respect to bioavailability in human with uncomplicated malaria at 31 mg/kg, perorally after 63 days; assay type: ADME, organism-based; settings: in vivo, po, read-out: Vss/F; summary of the method: as §3
[23] = Apparent steady-state volume of distribution with respect to bioavailability in high-fat fed healthy human at 4.2 mg/kg, po after 42 days; assay type: ADME, organism-based; settings: in vivo, read-out: Vss/F
[24] = Apparent volume of distribution with respect to bioavailability in human with uncomplicated malaria at 31 mg/kg, perorally; assay type: ADME, organism-based; settings: in vivo, po, read-out: Vc/F; summary of the method: as §3
[25] = Terminal half-life in healthy human at 25 mg/kg, po after 29 days; assay type: ADME, organism-based; parameters: dose 25 mg/kg, route oral; settings: in vivo
[26] = AUC (3 to 20 days) in uncomplicated malaria patient at 31 mg/kg, perorally four-dose treatment regimen; assay type: ADME, organism-based; parameters: dose 31 mg/kg, route oral; settings: human, plasma, po; summary of the method: as §2
[27] = Apparent steady-state volume of distribution with respect to bioavailability in human with uncomplicated malaria at 32 mg/kg, perorally after 35 days; assay type: ADME, organism-based; settings: in vivo, po, read-out: Vss/F
[28] = Terminal half-life in human with uncomplicated malaria at 32 mg/kg, perorally after 35 days; assay type: ADME, organism-based; parameters: dose 32 mg/kg, route oral; settings: in vivo, po
[29] = Plasma concentration in human with uncomplicated malaria at 31 mg/kg, perorally at day 28; assay type: ADME, organism-based; parameters: dose 31 mg/kg, route oral; settings: po; summary of the method: as §1
[30] = AUC (0 to 63 days) in uncomplicated malaria patient at 31 mg/kg, perorally four-dose treatment regimen; assay type: ADME, organism-based; parameters: time < 1512 hr, dose 31 mg/kg, route oral; settings: human, plasma, po; summary of the method: as §2
[31] = Apparent oral clearance in human with uncomplicated malaria at 32 mg/kg, perorally after 35 days; assay type: ADME, organism-based; parameters: dose 32 mg/kg, route oral; settings: in vivo
[32] = Apparent oral clearance in healthy human at 4.2 mg/kg, po after 42 days; assay type: ADME, organism-based; parameters: dose 4.2 mg/kg, route oral; settings: in vivo
[33] = AUC (3 to 20 days) in children with uncomplicated malaria at 31 mg/kg, perorally; assay type: ADME, organism-based; parameters: dose 31 mg/kg, route oral; settings: human, plasma, po; summary of the method: as §2
[34] = AUC (3 to 20 days) in human adult with uncomplicated malaria at 31 mg/kg, perorally; assay type: ADME, organism-based; parameters: dose 31 mg/kg, route oral; settings: plasma, po; summary of the method: as §2

**Q.** With `Clc1ccc2c(N3CCN(CCCN4CCN(c5ccnc6cc(Cl)ccc56)CC4)CC3)ccnc2c1` [PIPERAQUINE] as the compound, how does the concentration at 72 h [1] read?
**A.** The concentration at 72 h was 12 ng/mL.

**Q.** And the AUC(0-t) at 1440 h [2]?
**A.** The AUC(0-t) at 1440 h was 25900 ng·h/mL.

**Q.** And the CL/F [3]?
**A.** The CL/F was 16.7 mL/min/kg.

**Q.** What about the half-life [4] of the same compound?
**A.** The half-life was 28 days.

**Q.** What about the AUC at 1512 h [5] of the same compound?
**A.** The AUC at 1512 h was 19400 ng·h/mL.

**Q.** What about the concentration at 20 day [6] of the same compound?
**A.** The concentration at 20 day was 13 ng/mL.

**Q.** And the half-life [7]?
**A.** Its half-life is 20 days.

**Q.** And the CL/F (Homo sapiens [8])?
**A.** Its CL/F is 131 L/h.

**Q.** And the CL/F [9]?
**A.** Its CL/F is 10 mL/min/kg.

**Q.** What about the CL/F [10] of the same compound?
**A.** Its CL/F is 23.3 mL/min/kg.

**Q.** What about the CL/F [11] of the same compound?
**A.** Its CL/F is 30.8 mL/min/kg.

**Q.** What about the half-life [12] of the same compound?
**A.** The half-life was 14 days.

**Q.** What about the CL/F [13] of the same compound?
**A.** Its CL/F is 1100 mL/min.

**Q.** And the half-life [14]?
**A.** The half-life was 21 days.

**Q.** And the AUC(0-t) at 1440 h [15]?
**A.** Its AUC(0-t) at 1440 h is 19400 ng·h/mL.

**Q.** What about the Vp/F (Homo sapiens [16]) of the same compound?
**A.** Its Vp/F is 24000 L.

**Q.** And the AUC [17]?
**A.** Its AUC is 8650 ng·h/mL.

**Q.** What about the half-life [18] of the same compound?
**A.** Its half-life is 27.8 days.

**Q.** What about the half-life [19] of the same compound?
**A.** Its half-life is 28 days.

**Q.** What about the Vd/F [20] of the same compound?
**A.** Its Vd/F is 38100 L.

**Q.** And the Vd/F [21]?
**A.** The Vd/F was 716 L/kg.

**Q.** And the Vd/F [22]?
**A.** Its Vd/F is 874 L/kg.

**Q.** And the Vd/F [23]?
**A.** The Vd/F was 365 L/kg.

**Q.** And the Vd/F [24]?
**A.** Its Vd/F is 8660 L.

**Q.** What about the half-life [25] of the same compound?
**A.** Its half-life is 12 days.

**Q.** What about the AUC(0-t) [26] of the same compound?
**A.** Its AUC(0-t) is 9070 ng·h/mL.

**Q.** What about the Vd/F [27] of the same compound?
**A.** Its Vd/F is 574 L/kg.

**Q.** What about the half-life [28] of the same compound?
**A.** Its half-life is 23 days.

**Q.** And the concentration at 28 day [29]?
**A.** Its concentration at 28 day is less than 10 ng/mL.

**Q.** And the AUC(0-t) at 1512 h [30]?
**A.** Its AUC(0-t) at 1512 h is 20700 ng·h/mL.

**Q.** And the CL/F [31]?
**A.** The CL/F was 15 mL/min/kg.

**Q.** What about the CL/F [32] of the same compound?
**A.** Its CL/F is 19 mL/min/kg.

**Q.** What about the AUC(0-t) [33] of the same compound?
**A.** Its AUC(0-t) is 7580 ng·h/mL.

**Q.** And the AUC(0-t) [34]?
**A.** The AUC(0-t) was 8650 ng·h/mL.
